# Columns and labels:
# centrosomes [1] = assay: centrosome amplification in cells; format: cell-based; details: fig. S1
# [2] = test system: RPE1 human retinal pigment epithelial cells; assay: RPE1 passaging assay and flow cytometry; format: cell-based
# Outline: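 RPE1 cells passaged with inhibitor added on day 0 and washed out on day 8; proliferation followed over serial passages. Data are means ± SD, N = 2.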
# p53 = assay: Western blot of p53 in RPE1 cells; format: cell-based, human; details: RPE1, without genotoxic stress
# [3] = molecular target: T1, Polo-like kinase 4 (Plk4) (Homo sapiens, UniProt O00444); assay: Plk4 inhibition in vitro; format: biochemical; details: read-out: inhibition constant (Ki)
# T1 sequence (O00444 1-970): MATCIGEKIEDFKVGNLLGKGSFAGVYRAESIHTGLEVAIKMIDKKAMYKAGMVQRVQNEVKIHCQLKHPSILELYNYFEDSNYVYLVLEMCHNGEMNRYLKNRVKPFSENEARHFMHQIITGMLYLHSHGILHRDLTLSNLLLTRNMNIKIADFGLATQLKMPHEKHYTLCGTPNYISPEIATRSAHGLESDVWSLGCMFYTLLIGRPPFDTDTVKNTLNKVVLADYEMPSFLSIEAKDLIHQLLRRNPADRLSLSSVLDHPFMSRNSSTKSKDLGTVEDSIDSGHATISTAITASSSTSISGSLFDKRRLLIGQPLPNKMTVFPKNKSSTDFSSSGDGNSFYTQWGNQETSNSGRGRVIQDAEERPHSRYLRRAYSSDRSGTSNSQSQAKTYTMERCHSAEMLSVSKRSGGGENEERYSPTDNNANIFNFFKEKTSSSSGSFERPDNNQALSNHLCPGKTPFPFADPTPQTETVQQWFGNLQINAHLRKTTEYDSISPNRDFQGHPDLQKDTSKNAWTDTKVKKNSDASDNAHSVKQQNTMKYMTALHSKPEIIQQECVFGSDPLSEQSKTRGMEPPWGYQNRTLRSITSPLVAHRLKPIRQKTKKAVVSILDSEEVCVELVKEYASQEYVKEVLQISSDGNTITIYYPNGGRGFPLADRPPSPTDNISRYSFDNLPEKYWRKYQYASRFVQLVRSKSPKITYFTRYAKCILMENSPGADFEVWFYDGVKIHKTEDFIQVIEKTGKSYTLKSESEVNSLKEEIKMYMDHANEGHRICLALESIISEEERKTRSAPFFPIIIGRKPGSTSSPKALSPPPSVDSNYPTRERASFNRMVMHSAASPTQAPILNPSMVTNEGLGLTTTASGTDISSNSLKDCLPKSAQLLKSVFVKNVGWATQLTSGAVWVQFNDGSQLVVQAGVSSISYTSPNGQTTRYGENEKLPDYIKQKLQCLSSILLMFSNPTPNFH
# centrosomes [4] = assay: centrosome depletion; format: cell-based; details: cellular activity
# [5] = test system: HeLa human cervical carcinoma cells; assay: centriole/centrosome depletion and washout in HeLa cells; format: cell-based
# Outline: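 HeLa cells under continuous treatment scored for foci carrying centriolar and pericentriolar markers at each round of division. Cells were imaged 7 days after inhibitor addition and again 10 days after washout.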
# [6] = test system: multiciliated Xenopus epithelial cells; assay: centriole number in multiciliated Xenopus epithelial cells; format: cell-based
# [7] = test system: NIH/3T3 cells induced to overexpress Plk4-GFP; assay: centriole amplification in cells overexpressing wild-type or G95L Plk4-GFP; format: cell-based, mouse
# NIH/3T3 cells = assay: mitotic duration by imaging, NIH/3T3; format: cell-based, mouse; details: centrosome-less NIH/3T3 cells
# HeLa cells = assay: mitotic duration by imaging, HeLa; format: cell-based, human; details: centrosome-less HeLa cells
# [8] = test system: RPE1 cells coexpressing centrin-GFP and H2B-RFP; assay: RPE1 lineage analysis by live-cell imaging; format: cell-based, human; details: acute treatment
# Outline: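 RPE1 cells coexpressing centrin-GFP and H2B-RFP filmed after inhibitor addition. Both GFP and RFP channels were imaged at first to count centrosomes and follow mother-cell mitosis. Daughter fate was then tracked with RFP only. Arrest was scored as failure to enter mitosis within 48 hours of cell birth, and the percentage arresting per generation was reported; N = 2.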
# [9] = test system: RPE1 cells expressing G95L Plk4; assay: RPE1 Plk4 G95L knock-in cells, centrosome number and passaging; format: cell-based, human; details: RPE1, both endogenous PLK4 alleles G95L
# g-H2A.X foci = g-H2A.X foci in RPE1 nuclei; format: cell-based, human; details: RPE1 treated cells
# Outline: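 γ-H2A.X foci, marking double-strand DNA breaks, counted in nuclei of treated RPE1 cells. Values are means ± SD, N = 3.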
structure (smiles),measurement,setting,value
COc1ccc2c(c1)[C@]1(C[C@H]1c1ccc3c(/C=C/c4ccc(CN5C[C@@H](C)O[C@@H](C)C5)cc4)n[nH]c3c1)C(=O)N2 [CFI-400945],effect on centrosome number,centrosomes [1],induces centrosome amplification
"CCOc1cc(C(C)(C)C)ccc1C1=N[C@@](C)(c2ccc(Cl)cc2)[C@@](C)(c2ccc(Cl)cc2)N1C(=O)N1CCN(CCCS(C)(=O)=O)CC1 [R7112, reference compound]",proliferation after washout,"[2]; RPE1, addition day 0, washout day 8",resumption of proliferation
same,effect on p53 levels,p53,raised p53 levels
COc1c(Nc2cc(C)[nH]n2)nc(Sc2ccc(S(=O)(=O)Cc3cccc([N+](=O)[O-])c3F)cc2F)nc1N1CCCCC1 [centrinone-B],Ki,[3],0.6 nM
same,centrosome depletion at (concentration),centrosomes [4],500 nM
COc1c(Nc2cc(C)[nH]n2)nc(Sc2ccc(S(=O)(=O)Cc3cccc([N+](=O)[O-])c3F)cc2F)nc1N1CCOCC1 [centrinone],centrosome depletion at (concentration),centrosomes [4],100 nM
same,reversibility of centriole loss,[5]; 10 days after washout,fully reversible
same,effect on centriolar and pericentriolar material foci,[5]; at each round of cell division,progressive reduction
same,effect on centriole number,[6],reduced centriole number
same,effect on centriole amplification,[7],blocked centriole amplification
same,increase of mitotic duration,NIH/3T3 cells,~20 min
same,increase of mitotic duration,HeLa cells,~1 h
same,effect on cell cycle,"[2]; RPE1, 12-day passaging assay and flow cytometry",cell cycle arrest in G1
same,fraction of progeny arrested,[8]; one-centrosome progeny of pioneer one-centrosome mothers,25.5%
same,fraction of progeny arrested,[8]; progeny of pioneer zero-centrosome mothers,70%
same,fraction of progeny arrested,[8]; zero-centrosome progeny of pioneer one-centrosome mothers,33.0%
same,centrosome loss or proliferation arrest,[9],did not lead to centrosome loss or proliferation arrest
same,g-H2A.X foci abundance,g-H2A.X foci,not more abundant

# Reference: article PMC4764081 (Science (New York, N.Y.), 2015)
